Test results reported in ChEMBL document CHEMBL4152378, “Discovery of a Branched Peptide That Recognizes the Rev Response Element (RRE) RNA and Blocks HIV-1 Replication” (J Med Chem, 2018).
Active and inactive are the calls of the source. The calls are words filed in the database; no cut-off is given here.

Assays:
[1] = Binding affinity to HIV1 rev response element 2B RNA by 2-AP based displacement assay; design: species or system Human immunodeficiency virus 1
How it was run: (§1)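 2-AP-labeled RRE IIB (0.1 μM) refolded at 95 °C 3 min, snap-cooled; titrated with peptide 0–20 μM in 10 mM potassium phosphate, 100 mM KCl, 1 mM MgCl2, 20 mM NaCl, pH 7.0; excitation 310 nm, emission decrease at 372 nm; Kd from Hill fit; at least duplicate, SD. Competition lines include 10-fold excess unlabeled RNA/DNA competitor.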

[2] = system: Human immunodeficiency virus 1; experiment: Binding affinity to HIV1 RRE RNA in HEK293T cells transfected with HIV1 CMV driven GagPol-RRE plasmid assessed as reduction in Rev-RRE dependent nuclear export by measuring intracellular p24 levels at 70 uM after 48 hrs by ELISA relative to control; format: cell-based
How it was run: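 HEK 293T cells transfected with Rev and CMV-driven GagPol-RRE plasmids plus luciferase control; peptides added 5 h after transfection at 70 μM; cells lysed ~48 h post-transfection and intracellular p24 quantified by ELISA as percent inhibition.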

[3] = Binding affinity to HIV1 RRE RNA in HEK293T cells transfected with HIV1 CMV driven GagPol-RRE plasmid assessed as reduction in Rev-RRE dependent nuclear export by measuring intracellular p24 levels after 48 hrs by ELISA relative to control; format: cell-based; conditions: Human immunodeficiency virus 1, HEK-293T
[4] = Cytotoxicity against HEK293T cells assessed as reduction in cell viability after 48 hrs by MTT assay; format: cell-based, HEK-293T; conditions: human
How it was run: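 MTT run in parallel with the transfected HEK 293T reporter set-up; ~48 h post-transfection MTT (5 mg/mL stock in PBS) added, 4 h at 37 °C; solubilized overnight with 10% SDS/0.01 N HCl; absorbance 570 nm; mean ± SD.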

[5] = Binding affinity to HIV1 rev response element 2B RNA in presence of 10-fold excess RRE DNA by 2-AP based displacement assay; design: species or system Human immunodeficiency virus 1; how it was run: as §1
[6] = Binding affinity to HIV1 rev response element 2B RNA in presence of 10-fold excess no bulge RRE RNA by 2-AP based displacement assay; design: species or system Human immunodeficiency virus 1; how it was run: as §1
[7] = Binding affinity to HIV1 rev response element 2B RNA in presence of 10-fold excess TAR RNA by 2-AP based displacement assay; design: species or system Human immunodeficiency virus 1; how it was run: as §1
[8] = system: Human immunodeficiency virus 1; experiment: Binding affinity to [32P]-labeled HIV-rev response element 2B RNA assessed as protection of upper stem region from cleavage by RNase VI incubated for 10 mins up to 20 uM by autoradiography based nuclease protection assay
How it was run: (§2)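 5'-32P RRE IIB (10 nM) with 200 nM unlabeled RRE IIB refolded (95 °C 3 min, ice); incubated with peptide 0–20 μM on ice 4 h in 10 mM Tris pH 7, 100 mM KCl, 10 mM MgCl2; digested on ice with RNase V1 (0.002 U, 10 min) or RNase A (20 ng, 1 h); 12% denaturing PAGE, autoradiography.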

[9] = system: Human immunodeficiency virus 1; experiment: Binding affinity to [32P]-labeled HIV-rev response element 2B RNA assessed as protection of internal loop region from cleavage by RNase A incubated for 1 hr up to 20 uM by autoradiography based nuclease protection assay; how it was run: as §2
[10] = system: Human immunodeficiency virus 1; experiment: Binding affinity to HIV1 234 nucleotide NL4-3 5'-RRE RNA assessed as protection of secondary Rev binding sites from cleavage by […] incubated for 1 hr by SHAPE analysis

N=C(N)N[C@@H]1C[C@H](C(=O)N[C@@H](Cc2ccc(O)cc2)C(N)=O)N(C(=O)[C@H](CCCCNC(=O)c2cnccn2)NC(=O)[C@H](Cc2cccc3ccccc23)NC(=O)[C@H](CCCCNC(=O)[C@H](CCCCNC(=O)c2ccc(B(O)O)cc2)NC(=O)[C@H]2C[C@@H](N)CN2C(=O)[C@H]2C[C@@H](NC(=N)N)CN2)NC(=O)[C@H](CCCCNC(=O)c2ccc(B(O)O)cc2)NC(=O)[C@H]2C[C@@H](N)CN2C(=O)[C@H]2C[C@@H](NC(=N)N)CN2)C1
Kd [1]: 1.5 µM
inhibition [2]: > 50%

N=C(N)N[C@@H]1C[C@H](C(=O)NCCN(CC(=O)N[C@@H](CCCCNC(=O)c2ccc(B(O)O)cc2)C(=O)N[C@@H](Cc2ccc(O)cc2)C(N)=O)C(=O)Cn2cnc3c(=O)[nH]c(N)nc32)N(C(=O)[C@H](CCCCNC(=O)[C@H]2C[C@@H](NC(=N)N)CN2C(=O)[C@H]2C[C@@H](NC(=N)N)CN2C(=O)[C@H]2C[C@@H](N)CN2)NC(=O)[C@H]2C[C@@H](NC(=N)N)CN2C(=O)[C@H]2C[C@@H](NC(=N)N)CN2C(=O)[C@H]2C[C@@H](N)CN2)C1
Kd [1]: 0.41 µM
inhibition [2]: > 50%

N=C(N)N[C@@H]1C[C@H](C(=O)N2C[C@H](NC(=N)N)C[C@@H]2C(=O)N[C@@H](CCCCNC(=O)c2cnccn2)C(=O)N[C@@H](Cc2ccc(O)cc2)C(N)=O)N(C(=O)[C@H](CCCCNC(=O)[C@H](CCCCNC(=O)c2cnccn2)NC(=O)[C@H]2C[C@@H](N)CN2C(=O)CN(CCN)C(=O)Cn2cnc3c(=O)[nH]c(N)nc32)NC(=O)[C@H](CCCCNC(=O)c2cnccn2)NC(=O)[C@H]2C[C@@H](N)CN2C(=O)CN(CCN)C(=O)Cn2cnc3c(=O)[nH]c(N)nc32)C1
Kd [1]: 1.64 µM
inhibition [2]: > 50%

N=C(N)N[C@@H]1C[C@H](C(=O)NCCCC[C@H](NC(=O)[C@H]2C[C@@H](NC(=N)N)CN2C(=O)[C@H]2C[C@@H](N)CN2C(=O)[C@H]2C[C@@H](NC(=N)N)CN2)C(=O)N2C[C@H](N)C[C@@H]2C(=O)N2C[C@H](N)C[C@@H]2C(=O)N[C@@H](CCCCNC(=O)c2ccc(B3OC(=O)c4cc(O)ccc4O3)cc2)C(=O)N[C@@H](Cc2ccc(O)cc2)C(N)=O)N(C(=O)[C@H]2C[C@@H](N)CN2C(=O)[C@H]2C[C@@H](NC(=N)N)CN2)C1
Kd [1]: 2.57 µM
inhibition [2]: > 50%

N=C(N)N[C@@H]1C[C@H](C(=O)NCCCC[C@H](NC(=O)[C@H]2C[C@@H](NC(=N)N)CN2C(=O)[C@H]2C[C@@H](N)CN2C(=O)[C@H]2C[C@@H](NC(=N)N)CN2)C(=O)N[C@@H](CCCCNC(=O)c2cnccn2)C(=O)N[C@@H](CCCCNC(=O)c2cnccn2)C(=O)NCCN(CC(=O)N[C@@H](Cc2ccc(O)cc2)C(N)=O)C(=O)Cn2cnc3c(=O)[nH]c(N)nc32)N(C(=O)[C@H]2C[C@@H](N)CN2C(=O)[C@H]2C[C@@H](NC(=N)N)CN2)C1
Kd [1]: 1.12 µM
inhibition [2]: > 50%

N=C(N)N[C@@H]1C[C@H](C(=O)N[C@@H](Cc2ccc(O)cc2)C(N)=O)N(C(=O)CN(CCNC(=O)[C@H](CCCCNC(=O)c2cnccn2)NC(=O)[C@H](CCCCNC(=O)[C@H]2C[C@@H](N)CN2C(=O)CN(CCNC(=O)CN(CCN)C(=O)Cn2cnc3c(=O)[nH]c(N)nc32)C(=O)Cn2cnc3c(=O)[nH]c(N)nc32)NC(=O)[C@H]2C[C@@H](N)CN2C(=O)CN(CCNC(=O)CN(CCN)C(=O)Cn2cnc3c(=O)[nH]c(N)nc32)C(=O)Cn2cnc3c(=O)[nH]c(N)nc32)C(=O)Cn2cnc3c(=O)[nH]c(N)nc32)C1
Kd [1]: 0.88 µM
IC50 [3]: 15.4 µM
CC50 at 48 h [4]: 135 µM
Kd [5]: 0.99 µM
Kd [6]: 2.04 µM
Kd [7]: 3.09 µM
Activity [8]: Active
Activity [9]: Active
inhibition [2]: > 50%
Activity [10]: Active
